From PubChem
aDG glyco up – activators of alpha-DG glycosylation, primary screen, uHTS, Pro5-aDG cells, AlphaScreen; activation, % at 10 µM; alpha-DG glycosylation AlphaScreen (IIH6); 0% Pro5, 100% B10-LARGE cell signal; 360,000 compounds, 0.22% hits;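 active = activation of at least 8% versus controls, or a plate z-score of at least 8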;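 note: Pro5 are CHO cells carrying HIG-tagged alpha-DG that lacks glycosylation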
Vif imaging – HIV Vif self-association inhibitors, primary screen, imaging, HEK293T, single point; HEK293T cells, Vif self-association by quenched fluorescence, 24 h; inhibition, % at 7.49 µM; 340,000 compounds, 0.35% hits; AID 602346, 2012; in the data active = inhibition above about 50%, passing the limit was not always enough; inconclusive = no clear call, values can overlap the other calls; inactive = below about 31%
MsrA inh – bovine MsrA enzyme inhibitors, primary screen, biochemical, absorbance, HTS | purified bovine MsrA, absorbance read-out | AID 651718, 2012 | 360,000 compounds, 0.75% hits | Methionine sulfoxide reductase A (Bos taurus) | inhibition, % at 15.5 µM; in the data active = inhibition above about 4.5%
UCH37 DUB inh – inhibitors of human UCH37 deubiquitinase, primary screen, biochemical, Ub-AMC cleavage, fluorescence | AID 588478, 2011 | 330,000 compounds, 0.33% hits | Ubiquitin carboxyl-terminal hydrolase isozyme L5 (Homo sapiens), Q9Y5K5 | inhibition, % (test concentration not listed) | purified proteasome/UCH37;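 active = mean inhibition over replicate wells above about 20%, limit read from the data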
Target sequence (Q9Y5K5 whole entry, looked up): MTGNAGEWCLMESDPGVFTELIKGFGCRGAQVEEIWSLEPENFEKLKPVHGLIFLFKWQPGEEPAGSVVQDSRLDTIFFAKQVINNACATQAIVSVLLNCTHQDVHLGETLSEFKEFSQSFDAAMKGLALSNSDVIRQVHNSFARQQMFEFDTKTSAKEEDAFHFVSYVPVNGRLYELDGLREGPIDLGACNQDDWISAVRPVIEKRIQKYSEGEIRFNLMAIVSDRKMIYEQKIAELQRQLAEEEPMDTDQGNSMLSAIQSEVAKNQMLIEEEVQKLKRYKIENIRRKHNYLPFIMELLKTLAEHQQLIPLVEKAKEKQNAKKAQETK
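assay system = human UCH37 enzyme supplied as purified proteasome complex | amount = proteasome at 0.15 nM in the dispensed enzyme solution | schedule = 30 min compound-proteasome preincubation then 25 min substrate reaction, room temperature | measured by = fluorescence, ex 355 nm, em 460 nm | benchmarks = no-proteasome wells (full inhibition) and compound-free wells (no inhibition)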
bovine MsrA act – bovine MsrA enzyme activators, primary screen, biochemical, absorbance, HTS | Methionine sulfoxide reductase A (Bos taurus) | purified bovine MsrA, absorbance read-out | activation, % at 10.6 µM | 360,000 compounds, 0.3% hits | AID 602163, 2012; in the data active = activation above about 7.5%
Glyco luc inh – increase of ERlucT glycosylation luciferase signal, primary screen, N-linked glycosylation inhibitor project, D54 ERlucT cells, luminescence, set 2. D54 ERlucT glycosylation luciferase reporter, 24 h; percent of 100 nM tunicamycin response. reporter increase, % at 12.5 µM. 360,000 compounds, 0.23% hits. AID 588692, 2011;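 active = mean luciferase reporter signal, scaled so untreated is 0 and the glycosylation-blocking control 100, at or above a set limit in every replicate; inconclusive = mean reaches the limit but not every replicate does; inactive = mean below the limit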;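 note: luciferase carries N-glycosylation sites so blocking glycosylation raises the light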
Large screens that a line does not name were inactive. An excerpt weighted towards active compounds, which were near 1.9% of everything screened.

CCS(=O)(=O)N1CCN(c2ccc([N+](=O)[O-])c(NC(C)c3ccccc3)c2)CC1 (stereo unspecified)	MsrA inh 7.3
CCN(C(=O)CSc1nnc(Nc2cccc(C)c2C)s1)C1CCS(=O)(=O)C1 (stereo unspecified)	Vif imaging 55.6
COC(=O)C1SCC2C(=O)N(Cc3cccc(C)c3)CC(=O)N21 (stereo unspecified)	Vif imaging 128.0
O=[N+]([O-])c1cc(-c2ccc(C(=S)N3CCOCC3)o2)ccc1Cl	UCH37 DUB inh 21
COc1ccc(/C=N/NC(=O)c2nnn(-c3nonc3N)c2-c2cccs2)cc1OC	MsrA inh 4.6 (no result: UCH37 DUB inh)
CCOC(=O)/C(C#N)=C\c1cc(C)n(-c2ccccc2)c1C	none
Cc1ccc(NS(=O)(=O)c2ccc(C(=O)N3CCN(c4ccccn4)CC3)cc2)cc1	aDG glyco up 6.3 (no result: UCH37 DUB inh)
O=[N+]([O-])c1cccc(N=Nc2ccc(O)cc2O)c1	none
Cn1c(=O)[nH]c(=O)c2c1nc(N1CCCCCC1)n2Cc1cccc2ccccc12	UCH37 DUB inh 32.4
COc1cc(C(=O)N/N=C(\C)c2ccc3c(c2)OCO3)cc(OC)c1OC	Glyco luc inh 34 (no result: UCH37 DUB inh)
C=C(C)CSc1nc2c(c(=O)[nH]c(=O)n2C)n1Cc1ccccc1	none
CCOC(=O)/C=C(\C)Sc1cc(=O)oc2ccccc12	Glyco luc inh 25
Cc1onc(-c2ccccc2)c1C(=O)ON=C(N)c1ccc([N+](=O)[O-])o1	none (no result: aDG glyco up, Vif imaging, MsrA inh, bovine MsrA act, Glyco luc inh)
O=C(O)c1ccccc1C=NNC(=O)C1CCCC1	none (no result: aDG glyco up, Vif imaging, MsrA inh, bovine MsrA act, Glyco luc inh)
Cc1c(NC(=O)C(C)N2CC(C)OC(C)C2)c(=O)n(-c2ccccc2)n1C (stereo unspecified)	none
CNC(=S)NN=Cc1cn(CCOc2ccccc2OC)c2ccccc12	none (no result: aDG glyco up, Vif imaging, MsrA inh, bovine MsrA act, Glyco luc inh)
O=c1c(=Cc2ccc(O)cc2)sc2nc3cc(Br)cnc3n12	none (no result: aDG glyco up, Vif imaging, MsrA inh, bovine MsrA act, Glyco luc inh)
Cc1csc(SCCn2c(N3CCN(c4ccccc4)CC3)nc3c2c(=O)[nH]c(=O)n3C)n1	Vif imaging 56.9
Cn1c(=O)[nH]c(=O)c2c1nc(SCC(N)=O)n2Cc1cccc(Br)c1	Vif imaging inconclusive, Glyco luc inh 27
CCOC(=O)c1c(C)[nH]c(N=Nc2cc(C(=O)O)cc(C(=O)O)c2)c1C	UCH37 DUB inh 24
Cc1ccccc1-c1cc(C(=O)NN=Cc2cccnc2)c2ccccc2n1	none (no result: aDG glyco up, Vif imaging, MsrA inh, bovine MsrA act, Glyco luc inh)
CN(C)Cc1c(C(=O)NN=Cc2ccncc2)nnn1-c1nonc1N	none (no result: aDG glyco up, Vif imaging, MsrA inh, bovine MsrA act, Glyco luc inh)
COc1cccc(C(c2sc3ncnn3c2O)N2CCc3ccccc3C2)c1 (stereo unspecified)	none
Cc1nc(NCc2ccc(S(N)(=O)=O)cc2)c2c(C)c(C)sc2n1	none
Cc1ccc(C)c(NC(=S)NN=C2CCc3ccccc32)c1	none (no result: aDG glyco up, Vif imaging, MsrA inh, bovine MsrA act, Glyco luc inh)
O=C(NN=Cc1ccc(N2CCCC2)c([N+](=O)[O-])c1)c1cccnc1	UCH37 DUB inh 21.2 (no result: aDG glyco up, Vif imaging, MsrA inh, bovine MsrA act, Glyco luc inh)
C=C1CCC[C@]2(C)C[C@H]3OC(=O)C(CNCCN(C)C)[C@H]3CC12 (stereo partly specified)	none
Cc1cc(C)c2nc3nc(C)c(C)cc3c(N)c2c1	Glyco luc inh 95.1
CCOC(=O)Cn1nc(-c2ccccc2)ccc1=O	none
O=C(O)CN1C(=O)/C(=C\c2cc(Br)ccc2OCc2ccc(Cl)cc2)SC1=S	UCH37 DUB inh 23.0
O=[N+]([O-])c1ccc(N/N=C/c2ccc(OCc3cccc4ccccc34)cc2)nc1	Vif imaging 149 (no result: UCH37 DUB inh)
Cc1ccc(S(=O)(=O)NN=Cc2cc3c(cc2Br)OCO3)cc1	none (no result: aDG glyco up, Vif imaging, MsrA inh, bovine MsrA act, Glyco luc inh)
Cc1cc(C)c(C)c(OC(=O)c2sc(Cl)nc2C)c1	Glyco luc inh 38
CC(=NNC(=O)c1cccc(Br)c1)c1cccc(NC(=O)c2ccc(C)o2)c1	none (no result: aDG glyco up, Vif imaging, MsrA inh, bovine MsrA act, Glyco luc inh)
CC12CCC(CC1=NNC(=O)Nc1ccccc1)C2(C)C (stereo unspecified)	none (no result: aDG glyco up, Vif imaging, MsrA inh, bovine MsrA act, Glyco luc inh)
COc1ccc(N2C(=O)[C@H]3[C@@H](C2=O)C2c4ccccc4C=NN2[C@H]3C(=O)C(C)(C)C)cc1 (stereo partly specified)	none
COc1ccc(/C=N/N=C(\N)c2nonc2N)cc1OC	MsrA inh 4.6 (no result: UCH37 DUB inh)
O=C(Nc1ccc(N2CCCCC2)cc1)c1cccnc1	UCH37 DUB inh 29.4 (no result: Vif imaging)
CN(C)c1nc(C#N)nc(N2CCOCC2)n1	none
CC(=NNC(=O)c1cccs1)c1ccncc1	none (no result: aDG glyco up, Vif imaging, MsrA inh, bovine MsrA act, Glyco luc inh)
COc1ccc(/C(C)=N\NC(=O)c2ccc3c(c2)OCO3)cc1OC	none (no result: aDG glyco up, Vif imaging, UCH37 DUB inh, bovine MsrA act, Glyco luc inh)
